Laboratory results as given in publication PMC3966493 (Chemistry & biology, 2013).
One block for each molecule: values may come before it. Ends that are not written are not given here. * marks the point of attachment. FITC = O=C1OC2(c3ccc(O)cc3Oc3cc(O)ccc32)c2ccc(NC(=S)*)cc21

Columns and labels:
EphA4 LBD [1] = biological target: T1, EphA4 LBD (Homo sapiens, UniProt P54764); assay: Protein NMR 2D [15N,1H]-HSQC chemical shift perturbation / titration; type: binding; conditions: for binding of individual side-chain fragments by 2D HSQC: perturbations observable only at higher ligand concentrations (3 mM)
T1 sequence (P54764 29-209): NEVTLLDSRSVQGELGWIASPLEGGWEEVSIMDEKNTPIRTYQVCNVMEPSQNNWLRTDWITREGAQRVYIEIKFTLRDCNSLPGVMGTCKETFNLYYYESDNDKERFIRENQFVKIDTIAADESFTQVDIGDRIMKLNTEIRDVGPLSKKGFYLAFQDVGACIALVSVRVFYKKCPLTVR
In short: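 15N-labelled EphA4 LBD (M9 medium with (15NH4)2SO4) at 50 µM was used. 2D [15N,1H]-HSQC spectra (32 scans, 2,048 × 128 complex points, 300 K) were recorded with and without test compound. Shifts were computed as Δδ = √[(Δ1H)² + (0.17·Δ15N)²]. For Kd, compound was titrated stepwise and Δδ was fitted to a quadratic binding equation.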

EphA4 LBD [2] = biological target: T1, EphA4 LBD; assay: Fluorescence polarization assay; type: binding; conditions: 5 µM FITC-KYL, 2 µM EphA4 LBD
In short: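 Human EphA4 LBD (residues 29–209), His-tag purified from E. coli Rosetta-gami (DE3), at 2 µM final, was preincubated 10 min at room temperature with varying test compound in PBS pH 7.2. N-terminally FITC-labelled KYL peptide (5 µM final) was added. After 30 min at room temperature, polarization (mP) was read at ex/em 480/535 nm. Unlabelled KYL served as positive control, DMSO as negative.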

[3] = biological target: human EphA4 ligand-binding domain (residues 29-209) (human, UniProt P54764 29-209); assay: fluorescence polarisation
human EphA4 ligand-binding domain (residues 29-209), sequence (P54764 29-209): as above

- binding of individual side-chain fragments by 2D HSQC (EphA4 LBD [1]): weak binding affinities
Molecule: Cc1c[nH]c2ccccc12 [3-methylindole]

- binding of individual side-chain fragments by 2D HSQC (EphA4 LBD [1]): weak binding affinities
Molecule: Cc1ccc(Cl)cc1 [4-chlorotoluene]

Further lines, the molecule ahead of its results:

Molecule: KYLP
- IC50 by FPA (EphA4 LBD [2]): inactive
- binding by 2D [15N,1H]-HSQC chemical shift perturbation (EphA4 LBD [1]; 50 µM EphA4 LBD, 100 µM compound): inactive

Molecule: {FITC}-KYLPYWPVLSSL [FITC-labeled KYL peptide]
- binding result [3]: binds
